# Measured values: PubChem BioAssay AID504382 (The Scripps Research Institute Molecular Screening Center, 2011)
# The whole screen tested about 2,500 compounds, of which about 460 (18%) were called active. These entries were drawn from the full list. Values without a mark were called inactive.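 The calls were made as follows: active = mean activation above a cutoff of low control average plus 3 SD from the earlier screen (cut at about 12% in these data); inactive = the rest.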
# Test: IANBD-channel fluorescence artefacts in buffer – biochemical, artefact control for cardiac RTF calcium sensitizer project, confirmation (AID 504382)
# Conditions: IANBD fluorescence interference counterscreen, EC20 Ca2+, at 7.2 µM, hits give high values, scaled: EC20 calcium 0, EC100 calcium 100
# Outline: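 Medium: MOPS buffer, 190 mM, with KCl, MgCl2, EGTA, NTA, DTT, pH 7.20; Dosing: one dose of 7.2 µM, 0.7% DMSO; Probe or stimulus: calcium at EC20 level, 0.472 mM final; Incubation: 15 min, 25 °C; Evaluation: compound fluorescence interference relative to control well signal range; Signal: fluorescence, 480/540 nm.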
row,Structure (SMILES),fluorescence artifact activation
1,O=C(CN1CCN(c2ccccc2F)CC1)NCc1ccc(Cl)cc1,0.16%
2,O=C(NC(NC(=S)Nc1ccccc1C(=O)O)C(Cl)(Cl)Cl)c1ccco1 (stereo not given),0%
3,COCCN=c1scc(-c2cc(OC)c(OC)c(OC)c2)n1/N=C/c1c(C)[nH]c2ccccc12,21.1% (active)
4,Cc1[nH]c2ccccc2c1/C=C/c1cc[n+](C)cc1,3%
5,CSCC(C)N1CCC(n2nccc2NC(=O)CCCc2ccccc2)CC1 (stereo not given),26.2% (active)
6,CCNC(=O)/C(C#N)=C/c1c(N2CCN(Cc3ccc4c(c3)OCO4)CC2)nc2c(C)cccn2c1=O,0.06%
7,Cc1sc2nc(COC(=O)c3cccc(S(=O)(=O)N(C)c4ccccc4)c3)[nH]c(=O)c2c1C,0.1%
8,COc1ccc(-n2c(C)cc(/C=C3\SC(=S)NC3=O)c2C)cc1,-0.04%
9,O=C(Nc1ccc(S(=O)(=O)Nc2ncccn2)cc1)C1CC(=O)N(c2ccccc2)C1 (stereo not given),-0.09%
10,CCN(CC)c1ccc(/C=C(\C#N)C(=O)NCc2ccccc2)cc1,13.8% (active)
11,CN1CCN(c2nc3c(c(=O)n(C)c(=O)n3C)n2Cc2ccccc2F)CC1,0.14%
12,Cc1cccc(CN2C(=O)N/C(=C/c3ccc(C)s3)C2=O)c1,0.03%
13,O=C(O)CSc1nc2ccccc2nc1Cc1ccccc1F,163% (active)
14,CCCCN1C(=O)/C(=C/C=C2\SCCN2C)SC1=S,0%
15,N#CC1(NC(=O)CN2CCN(S(=O)(=O)c3ccccc3F)CC2)CCCC1,-0.12%
16,CC(=O)Nc1ccc(N2C(=O)c3cccc4c(O)ccc(c34)C2=O)cc1,0.2%
17,Cc1ccc(CNC(=O)CCn2cc(-c3ccc(C)cc3)nc2-c2ccncc2)cc1,18.1% (active)
18,Oc1ccc2ccccc2c1C=NCc1cn2ccsc2n1,-0.01%
19,CCCCOc1ccc(C2OC34CCCCC3C(C#N)(C#N)C2(C#N)C(=N)O4)cc1 (stereo not given),0.1%
20,COc1ccc(NC(=O)C2CC2)cc1OC1CCCC1,0.04%
21,COc1ccc(-n2c(O)c(/C=N/NS(=O)(=O)c3cccc([N+](=O)[O-])c3)c3ccccc3c2=O)cc1OC,0.15%
22,C=CCNC(=O)c1cccc2c1C(=O)c1ccc(N3CCCC3)cc1S2(=O)=O,0.04%
23,Cc1csc(NS(=O)(=O)c2cccc([N+](=O)[O-])c2)n1,0.08%
24,COC(=O)c1cc(-c2cccc(OC)c2)n[nH]1,1.23%
25,CCCOc1ccc(Cn2c(=O)oc3ccc(C)cc32)cc1OC,6.44%
26,Cc1c(C)[n+](=O)c(-c2ccc(Br)cc2)c(C)n1[O-],412% (active)
27,O=C1N/C(=C\c2ccsc2)C(=O)N1Cc1ccc(F)cc1,0.11%
28,Cn1ncc(Cl)c1C(=O)Nc1cccc(Cl)c1,0.09%

row,Structure (SMILES),fluorescence artifact activation
1,Cc1c(O)c2c3c(cccc3c1O)C(=O)N(c1ccccc1)C2=O,6.04%
2,O=C(O)C1=C[C@H](c2ccccc2)C[C@H](OCc2ccc(CO)cc2)O1,0.07%
3,CCn1nnnc1SCC(=O)N1CCCc2ccccc21,0.01%
4,O=C(CN1C(=O)c2ccccc2C1=O)N1CCN=C1c1ccccc1,19.8% (active)
5,Cc1noc(C)c1S(=O)(=O)N(C)C[C@H]1Oc2ccc(NC(=O)CCC(F)(F)F)cc2C(=O)N([C@H](C)CO)C[C@@H]1C,0.08%
6,O=C(Cc1ccc(Cl)cc1)NNS(=O)(=O)c1ccc([N+](=O)[O-])cc1,83% (active)
7,N#C/C(=C/c1ccc(N2CCOCC2)o1)c1nc2ccccc2[nH]1,0.08%
8,COC(=O)Cc1ccc(NC(=S)NCCCN2CCOCC2)cc1,-0.02%
9,CC(=O)Nc1ccc(S(=O)(=O)N2CCN3CCCC3C2)cc1 (stereo not given),-0.04%
10,COc1ccc(-n2c(O)c(/C=N/NS(=O)(=O)c3ccc(C)cc3)c3ccccc3c2=O)cc1OC,12.8% (active)
11,CCOCCCNc1ccc(-c2ccccc2)nn1,1.31%
12,COCCNC(=O)C(c1ccc(C)o1)N(Cc1ccc(F)cc1)C(=O)Cn1nnc2ccccc21 (stereo not given),0.43%
13,COc1ccc2nc3ccccc3nc2c1NC(=O)c1ccc(Br)cc1,59.2% (active)
14,COc1[nH]c(/N=C/c2ccccc2)c(C#N)c1C#N,0.1%
15,Cc1nc2oc(C(=O)c3ccccc3)c(N)c2c2c1COC(C)(C)C2,233% (active)
16,CCNC(=S)NNC(=O)CCn1cc(C)cn1,-0.01%
17,O=S(=O)(Nc1nc2ccccc2nc1NCCO)c1cccc(Cl)c1,57.1% (active)
18,CCOc1cc(C#N)ccc1OCC(=O)N1CCc2ccccc2C1,0.13%
19,CN(C)c1ccc(/C=C/c2ccc3ccccc3n2)cc1,0.06%
20,Cc1cc(NC(=O)CN2C(=O)[C@@H]3[C@H](C2=O)[C@@H]2C[C@H]3C(Br)C2Br)no1 (stereo not given in full),19.4% (active)
21,CC(=O)Nc1cccc(C(=O)/C=C/c2ccc(N(C)C)cc2)c1,6.61%
22,COC(=O)C1C2CC3c4[nH]c5cc(OC)ccc5c4CCN3CC2CC(OC(=O)CC(C)=O)C1OC (stereo not given),0.13%
23,COC(=O)CN(c1cc(OC)ccc1OC)S(=O)(=O)c1ccc(OC)c(OC)c1,0.04%
24,C=CCNC(=O)NC(=O)COC(=O)CC(NC(N)=O)c1ccc(Cl)cc1 (stereo not given),50.5% (active)
25,Cc1c(C)c2c(OCC(=O)N3CCC(O)CC3)cc3c(c2oc1=O)CCC(C)(C)O3,-0.07%
26,CN(C)c1ccc(/C=C2\Oc3ccc(C#Cc4cccc(N)c4)cc3C2=O)cc1,0.09%
27,S=C(Nc1ccc(Cl)cc1)N(CCCN1CCOCC1)Cc1ccco1,0.04%
